According to ChEMBL document CHEMBL5032512, “A Photohormone for Light-Dependent Control of PPARα in Live Cells” (J Med Chem, 2021):
Activity calls are given as the source filed them. No cut-off for these calls is given here.

Columns and labels:
[1] = target: T1, Peroxisome proliferator-activated receptor alpha (Homo sapiens, UniProt Q07869); assay: Agonist activity at Gal4-fused human PPARalpha LBD transfected in HEK293T cells assessed as transcriptional activation incubated for 14 to 16 hrs by dual-Glo luciferase assay; type: cell-based
T1 sequence (Q07869 whole entry): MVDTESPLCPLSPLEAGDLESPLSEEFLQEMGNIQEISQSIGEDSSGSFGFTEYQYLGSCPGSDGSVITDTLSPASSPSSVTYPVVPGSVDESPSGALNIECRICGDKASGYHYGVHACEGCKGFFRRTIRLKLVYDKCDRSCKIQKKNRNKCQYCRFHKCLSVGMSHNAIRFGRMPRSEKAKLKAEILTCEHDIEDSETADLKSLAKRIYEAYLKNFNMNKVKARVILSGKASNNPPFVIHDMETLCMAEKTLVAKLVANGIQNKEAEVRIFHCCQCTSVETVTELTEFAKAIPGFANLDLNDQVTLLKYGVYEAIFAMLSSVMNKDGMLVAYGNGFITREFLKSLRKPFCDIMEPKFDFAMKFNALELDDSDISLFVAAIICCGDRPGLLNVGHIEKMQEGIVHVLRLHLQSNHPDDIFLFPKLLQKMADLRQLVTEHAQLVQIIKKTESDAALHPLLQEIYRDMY
Method in brief: (§1)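 HEK293T cells transiently transfected with pFR-Luc, pRL-SV40 and Gal4 fusion of human PPAR hinge region plus LBD. Compound added 5 h later in Opti-MEM with 0.1% DMSO, then left overnight (14−16 h). Dual-Glo firefly/Renilla luciferase read, giving RLU. Fold activation is taken against the DMSO control. Max relative activation is set against 1 μM GW7647 (α) or L165,041 (δ). EC50 from a four-parameter fit. Duplicates, ≥3 independent runs.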

[2] = target: T2, Peroxisome proliferator-activated receptor delta (Homo sapiens) (UniProt Q03181); assay: Agonist activity at Gal4-fused human PPARdelta LBD transfected in HEK293T cells assessed as maximal relative activation incubated for 14 to 16 hrs by dual-Glo luciferase assay relative to L165,041; type: cell-based; conditions: time 14-16 hrs; method in brief: as §1
T2 sequence (whole entry): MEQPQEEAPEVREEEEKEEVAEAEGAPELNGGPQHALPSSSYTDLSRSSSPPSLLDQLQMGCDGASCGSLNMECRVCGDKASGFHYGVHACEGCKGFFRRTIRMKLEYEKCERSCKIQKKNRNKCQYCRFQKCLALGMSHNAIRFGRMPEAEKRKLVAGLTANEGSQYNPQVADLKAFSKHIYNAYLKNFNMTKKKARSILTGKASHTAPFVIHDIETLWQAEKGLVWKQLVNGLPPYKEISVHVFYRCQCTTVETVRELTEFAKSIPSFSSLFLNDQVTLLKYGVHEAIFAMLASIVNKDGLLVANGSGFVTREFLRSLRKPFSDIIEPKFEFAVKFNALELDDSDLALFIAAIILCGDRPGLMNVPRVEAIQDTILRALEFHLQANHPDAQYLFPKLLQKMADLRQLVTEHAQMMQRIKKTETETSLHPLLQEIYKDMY

[3] = target: T3, Peroxisome proliferator-activated receptor alpha (Homo sapiens) (UniProt Q07869); assay: Agonist activity at Gal4-fused human PPARalpha LBD transfected in HEK293T cells assessed as maximal relative activation incubated for 14 to 16 hrs by dual-Glo luciferase assay relative to GW7647; type: cell-based; conditions: time 14-16 hrs; method in brief: as §1
T3 sequence (whole entry): T1 sequence (Q07869 whole entry)

[4] = target: T4, Peroxisome proliferator-activated receptor delta (Homo sapiens, UniProt Q03181); assay: Agonist activity at Gal4-fused human PPARdelta LBD transfected in HEK293T cells assessed as transcriptional activation incubated for 14 to 16 hrs by dual-Glo luciferase assay; type: cell-based; method in brief: as §1
T4 sequence (Q03181 whole entry): T2 sequence (whole entry)

[5] = Photostability of compound assessed as photochemical switch by measuring cis-isoform at 50 uM incubated for 8 hrs followed by irradiation with 365 nm UV light for 3 mins by HPLC analysis; type: physicochemical
[6] = target: T5, Peroxisome proliferator-activated receptor gamma (Homo sapiens, UniProt P37231); assay: Agonist activity at Gal4-fused human PPARgamma LBD transfected in HEK293T cells assessed as transcriptional activation incubated for 14 to 16 hrs by dual-Glo luciferase assay; type: cell-based
T5 sequence (P37231 whole entry): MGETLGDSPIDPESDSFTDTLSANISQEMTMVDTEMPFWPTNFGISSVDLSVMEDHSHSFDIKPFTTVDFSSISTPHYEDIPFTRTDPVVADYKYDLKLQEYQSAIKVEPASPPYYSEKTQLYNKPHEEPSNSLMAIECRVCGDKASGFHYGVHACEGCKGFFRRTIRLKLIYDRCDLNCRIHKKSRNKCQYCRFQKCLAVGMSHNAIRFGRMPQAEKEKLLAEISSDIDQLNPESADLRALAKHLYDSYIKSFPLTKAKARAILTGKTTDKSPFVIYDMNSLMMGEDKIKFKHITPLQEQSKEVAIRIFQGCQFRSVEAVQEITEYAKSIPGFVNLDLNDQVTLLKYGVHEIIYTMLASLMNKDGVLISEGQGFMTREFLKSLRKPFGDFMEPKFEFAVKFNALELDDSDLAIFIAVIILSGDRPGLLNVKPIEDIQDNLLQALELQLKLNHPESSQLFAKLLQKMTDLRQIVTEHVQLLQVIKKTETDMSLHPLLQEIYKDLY

[7] = target: T3, Peroxisome proliferator-activated receptor alpha (Homo sapiens); assay: Agonist activity at human Gal4-PPARalpha transfected in HEK293T cells assessed as increase in mCherry fluorescence at 300 nM incubated for 40 hrs by fluorescence microscopic analysis; type: cell-based; conditions: filed as agonist
Method in brief: (§2)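 HEK293T cells transfected separately with UAS-mCherry-NLS plus Gal4-PPARα-LBD, or […]-GFP plus Gal4-PPARδ-LBD. Cells pooled 5 h later and reseeded with compound in 0.1% DMSO. cis form preirradiated 3 min at 365 nm, then held with 75 ms 370 nm pulses every 15 s. Microscope images taken at 40 h. Integrated density set against 1 μM reference agonist. Duplicates, two independent runs.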

[8] = target: T3, Peroxisome proliferator-activated receptor alpha (Homo sapiens); assay: Agonist activity at human Gal4-PPARalpha transfected in HEK293T cells assessed as increase in mCherry fluorescence at 10 nM incubated for 8 hrs followed by irradiation with 365 nm UV light for 3 mins by fluorescence microscopic analysis; type: cell-based
Method in brief: (§3)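 Live HEK293T cells carrying UAS-mCherry-NLS plus Gal4-PPARα-LBD were treated with compound in 0.1% DMSO. mCherry read (ex 585, em 610 nm) hourly from 8 to 24 h and at 36 h. At 8 h, isomers switched by 3 min illumination at 365 or 460 nm. cis state held by Cell DISCO. Fold intensity against DMSO. n = 3.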

[9] = Photostability of compound assessed as photochemical switch by measuring trans-isoform at 50 uM incubated for 8 hrs followed by irradiation with 460 nm UV light for 3 mins by HPLC analysis; type: physicochemical
[10] = target: T2, Peroxisome proliferator-activated receptor delta (Homo sapiens); assay: Agonist activity at human Gal4-PPARdelta transfected in HEK293T cells assessed as increase in eGFP fluorescence at 300 nM incubated for 40 hrs by fluorescence microscopic analysis; type: cell-based; method in brief: as §2
[11] = target: T3, Peroxisome proliferator-activated receptor alpha (Homo sapiens); assay: Agonist activity at human Gal4-PPARalpha transfected in HEK293T cells assessed as increase in mCherry fluorescence at 10 nM incubated for 40 hrs by fluorescence microscopic analysis; type: cell-based; method in brief: as §2
[12] = Microsomal stability in Sprague-Dawley rat liver microsomes assessed as half life at 10 uM measured up to 60 mins in presence of NADPH regenerating system by HPLC-UV analysis; type: ADME, Microsome
Method in brief: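 Compound at 10 μM final, preincubated 5 min at 37 °C in 0.1 M phosphate pH 7.4 with NADPH-regenerating system. Reaction started with Sprague-Dawley rat liver microsomes and stopped with cold methanol at 0, 15, 30 and 60 min. Remaining compound measured by HPLC-UV at 254/280 nm against external calibration. Controls run without NADPH and with heat-inactivated microsomes. Half-life from log-linear fit. Three independent runs.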

[13] = target: T3, Peroxisome proliferator-activated receptor alpha (Homo sapiens); assay: Agonist activity at human Gal4-PPARalpha transfected in HEK293T cells assessed as increase in mCherry fluorescence at 10 nM measured after 8 to 24 hrs by fluorescence microscopic analysis; type: cell-based; conditions: filed as agonist, time 8-24 hrs; method in brief: as §3
[14] = target: T3, Peroxisome proliferator-activated receptor alpha (Homo sapiens); assay: Agonist activity at human Gal4-PPARalpha transfected in HEK293T cells assessed as increase in mCherry fluorescence at 10 nM incubated for 8 hrs followed by irradiation with 460 nm UV light for 3 mins by fluorescence based analysis; type: cell-based; conditions: filed as agonist; method in brief: as §3

Compound	EC50 [1] [nM]	max activation ([2]; filed as agonist) [%]	max activation ([3]; filed as agonist) [%]	EC50 [4] [nM]	EC50 [6] [nM]	max activation [2] [%]	max activation [3] [%]	other results
Cc1ccc(/N=N/c2ccc(OCCc3ccc(OC(C)(C)C(=O)O)cc3)c(Cl)c2)cc1	40	65	76	120	–	–	–	Stability [5]: Stable
CC(C)(Oc1ccc(CCOc2ccc(/N=N/c3ccccc3)cc2Cl)cc1)C(=O)O	29	46	49	240	820	–	–	–
CC(C)(Oc1ccc(COc2ccc(/N=N\c3ccccc3)cc2)cc1)C(=O)O	3500	–	–	4100	–	26	28	–
Cc1ccc(/N=N\c2ccc(OCCc3ccc(OC(C)(C)C(=O)O)cc3)c(C)c2)cc1	640	–	–	800	1200	32	26	–
CC(C)(Oc1ccc(CCOc2ccc(/N=N/c3ccccc3)cc2C(F)(F)F)cc1)C(=O)O	9	45	46	140	–	–	–	–
Cc1cc(/N=N\c2ccccc2)ccc1OCCc1ccc(OC(C)(C)C(=O)O)cc1	240	41	43	3000	–	–	–	Activity [7]: Active; Activity [8]: inactive; Stability [9]: Stable; Activity [10]: inactive; Activity [11]: inactive
Cc1cc(/N=N/c2ccccc2)ccc1OCCc1ccc(OC(C)(C)C(=O)O)cc1	7	45	–	540	–	–	38	Activity [7]: Active; half-life at 10 µM [12]: 1.72 h; Activity [13]: Active; Activity [14]: Active; Activity [10]: inactive; Stability [5]: Stable; Activity ([11]; filed as agonist): Active
Cc1ccc(/N=N/c2ccc(OCCc3ccc(OC(C)(C)C(=O)O)cc3)c(C)c2)cc1	36	47	–	120	2300	–	34	–
CC(C)(Oc1ccc(CCOc2ccc(/N=N\c3ccccc3)cc2Cl)cc1)C(=O)O	40	44	45	350	920	–	–	–
CC(C)(Oc1ccc(COc2ccc(/N=N/c3ccccc3)cc2)cc1)C(=O)O	3700	40	40	2800	–	–	–	–
Cc1ccc(/N=N\c2ccc(OCCc3ccc(OC(C)(C)C(=O)O)cc3)c(C(F)(F)F)c2)cc1	190	40	41	410	1300	–	–	–
Cc1ccc(/N=N/c2ccc(OCCc3ccc(OC(C)(C)C(=O)O)cc3)c(C(F)(F)F)c2)cc1	70	43	87	113	1200	–	–	–
CC(C)(Oc1ccc(CCOc2ccc(/N=N\c3ccccc3)cc2C(F)(F)F)cc1)C(=O)O	71	–	42	310	–	37	–	–

Second part, led by results:

EC50 [1] [nM]	max activation ([2]; filed as agonist) [%]	max activation ([3]; filed as agonist) [%]	EC50 [4] [nM]	EC50 [6] [nM]	max activation [2] [%]	max activation [3] [%]	Compound	other results
280	–	–	3400	–	22	19	CC(C)c1ccc(/N=N\c2ccc(OCCc3ccc(OC(C)(C)C(=O)O)cc3)cc2)cc1	–
1100	–	–	8100	> 10000	28	24	CC(C)(Oc1ccc(CCOc2ccc(/N=N\c3ccc(Cl)cc3)cc2)cc1)C(=O)O	–
1090	61	–	2200	2670	–	31	CC(C)(Oc1ccc(CCOc2ccc(/N=N/c3ccccc3)cc2)cc1)C(=O)O	–
800	–	–	6000	6000	34	29	CC(C)(Oc1ccc(CCOc2ccc(/N=N\c3ccccc3)cc2)cc1)C(=O)O	–
290	–	41	380	–	35	–	Cc1ccc(/N=N\c2ccc(OCCc3ccc(OC(C)(C)C(=O)O)cc3)c(Cl)c2)cc1	Stability [9]: Stable
1100	–	–	3800	> 10000	31	22	Cc1ccc(/N=N\c2ccc(OCCc3ccc(OC(C)(C)C(=O)O)cc3)cc2)cc1	–
470	40	–	1770	–	–	25	CC(C)c1ccc(/N=N/c2ccc(OCCc3ccc(OC(C)(C)C(=O)O)cc3)cc2)cc1	–
790	–	–	8000	3200	39	26	CC(C)(Oc1ccc(CCOc2ccc(/N=N/c3ccc(Cl)cc3)cc2)cc1)C(=O)O	–
